# HKDC1 act: HKDC1 (human) hexokinase activation. activity change, negative = activation, % at 20 µM. recombinant HKDC1, G6PDH/diaphorase resazurin fluorescence; stronger effect = lower value. AID 493187. hit rate 0.056% among 340,000. Q2TB90;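 active means activation of 40% or more at 20 µM, a change of -40% or lower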
#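 Dosing: single compound dose of 20 µM, 1% DMSO final / Test system: in-house human HKDC1 enzyme, G6PDH and diaphorase coupling enzymes / Quantity: 5 µg/mL HKDC1 final / Incubation: enzyme reaction 90 min, room temperature, in dark / Buffer or medium: pH 8.0 Tris with MgCl2 / Detection: coupled resazurin-to-resorufin fluorescence, Ex 525/Em 613 nm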
# A number is an active result; i = inactive. Only a sample is shown.
SMILES,HKDC1 act
CCCC(=O)NC1=C(Cl)C(=O)c2ccccc2C1=O,i
O=C1C=C(N2CCCCC2)c2ccccc2C1=O,i
O=[N+]([O-])c1ccc(N/N=C/c2ccc(O)c(O)c2O)c(S(=O)(=O)N2CCOCC2)c1,i
Cc1c(C(=O)Oc2ccc(-c3cnc4ccccc4n3)cc2)cccc1[N+](=O)[O-],-89
CCCCNC(=O)c1sc(=S)n2c1[nH]c(=O)c1ccc(C(=O)NCCc3ccc(OC)c(OC)c3)cc12,i
O=c1oc2c(O)c(O)cc3c(=O)oc4c(O)c(O)cc1c4c23,i
O=C1C(Nc2ccc(O)cc2)=C/C(=N/S(=O)(=O)c2cccs2)c2ccccc21,i
C=CCn1nc([N+](=O)[O-])nc1Sc1cccc2cccnc12,-47
CC1=NOC(=O)/C1=C\c1ccc(-c2ccc(Cl)cc2Cl)o1,i
COc1cc(N=c2ssnc2Cl)c(OC)cc1Cl,-46
Cc1cc(C)c2c(=O)[nH]cnc2n1,i
O=C(/C=C/c1cccs1)Nc1scc(-c2ccccc2)c1C(=O)O,i
COc1cccc(CC(Cc2nc3ccccc3[nH]2)c2nc3ccccc3[nH]2)c1 (stereo not drawn),i
CC(=O)NC1C(=O)N(CCN2CCOCC2)c2ccc(C)cc21 (stereo not drawn),i
Cc1ccc(NC2=C/C(=N\S(=O)(=O)c3cccs3)c3ccccc3C2=O)c(C)c1,i
COc1cc(-c2ccc(Nc3ccccc3C(=O)O)c(OC)c2)ccc1Nc1ccccc1C(=O)O,i
Cc1onc(-c2ccccc2)c1C(=O)NNC(=S)NC(=O)/C=C/c1cccs1,-57
N#C/C(C(N)=O)=c1/ccc2c(c1)N1C3=C(CCCC3)CC3CCCCC31N=2 (stereo not drawn),i
CC(=O)NC1C(=O)N(CCN2CCOCC2)c2ccc(Cl)cc21 (stereo not drawn),i
O=C(CCCCC(=O)Sc1ccccc1)Sc1ccccc1,i
CCOC(=O)c1c(C)[nH]c(C2=NNC(=Nc3ccccc3OC)SC2)c1C,-165
CC(=O)Oc1cccc2c1C(=O)C1CC=CC(OC(C)=O)C1C2=O (stereo not drawn),-45
O=C1/C(=C\c2ccc(Cl)c(Cl)c2)CN(C(=O)CCN2CCOCC2)C/C1=C/c1ccc(Cl)c(Cl)c1,i
O=C(NCc1ccncc1)C(=O)N/N=C/c1ccc(OCc2ccccc2)cc1,-58
O=C(Nc1ccc(N2CCCC2)cc1)c1cccc(-c2cc3ccccc3oc2=O)c1,-40
SMILES,HKDC1 act
CCOc1ccccc1Nc1nnc(SCc2nnc(-c3cc(OC)c(OC)c(OC)c3)o2)s1,i
COc1ccc(NC(=O)c2cc3ccccc3cc2O)cc1,i
CCN(CC)CCNc1cc(C)nc2c1C(=O)C(=O)C=C2N1CCCCC1,i
CC(=O)C1=C(c2ccccc2)N(C(C)=O)n2c(C)nnc2S1,-315
CC(=O)n1cc(N(C(=O)CCl)c2ccc(Cl)cc2)c2ccccc21,i
Cc1cccc(N=C2NN=C(c3ccc4c(c3)OCCO4)CS2)c1,-62
CC(=O)NC1C(=O)N(CCN2CCOCC2)c2ccc(F)cc21 (stereo not drawn),i
NNc1ncnc2sc3c(c12)CCC3,-102
S=C(NCc1ccccn1)NN=Cc1ccccn1,-44
COc1ccc2[nH]c3c4c(ccc3c2c1)C(=O)C=CC4=O,i
O=C(Nc1ccc2nc(-c3ccco3)c(-c3ccco3)nc2c1)NC1CC1,i
Cc1ccc(Cl)cc1NC1=C/C(=N\S(=O)(=O)c2cccs2)c2ccccc2C1=O,i
CCOC(=O)c1c(C)[nH]c(C2=NNC(=Nc3ccccc3)SC2)c1C,-306
Oc1ccc(-c2cnns2)c(O)c1,i
Cc1ccccc1S(=O)(=O)c1c(C)cc(C)n(CC(C)C)c1=O,i
N#CC(C#N)=c1ccc2c(c1)N1C3=C(CCCC3)CC3CCCCC31N=2 (stereo not drawn),i
COc1ccc(-c2[nH]c(-c3ccc(SC)cc3)nc2SCC(=O)Nc2nccs2)cc1,-54
O=C(CNC(=O)c1ccncc1)N/N=C/c1ccc(O)cc1O,-41
O=C1C(=O)c2c(C(=O)c3ccccc3)coc2-c2ccccc21,i
O=C1C=C(c2c(O)ccc3ccccc23)c2ccccc2C1=O,i
CCc1ccc(C2=NNC(=Nc3cccc(S(=O)(=O)N(C)C)c3)SC2)cc1,-177
CCc1ccc(S(=O)(=O)/N=C2\C=C(Nc3cccc(C(=O)O)c3)C(=O)c3ccccc32)cc1,i
O=C(CN1C(=O)/C(=C2/SC(=S)N(CCS(=O)(=O)O)C2=O)c2ccccc21)Nc1cccc(C(F)(F)F)c1,i
O=c1[nH]c(=O)c2nc3c4ccccc4c4ccccc4c3nc2[nH]1,i
O=C(N/N=C/c1ccccc1OC(=O)c1ccc2c(c1)OCO2)c1ccccc1,-48
SMILES,HKDC1 act
Cc1cc(C)n(CCC(=O)N/N=C/c2ccc(O)cc2O)n1,-42
COc1ccccc1Nc1ccc2c(O)cc(S(=O)(=O)O)cc2c1,i
COC(=O)CCC(=O)OC1(C)C(=O)C2=CN(Cc3ccc4c(c3)OCO4)C(c3ccc(OC)cc3)=CC2=C(Br)C1=O (stereo not drawn),i
O=[N+]([O-])c1ccc(-c2csc(N/N=C/c3cccnc3)n2)cc1,i
CC(OC(=O)c1cc(O)c2ccccc2c1O)C(=O)Nc1ccc(C(N)=O)cc1 (stereo not drawn),i
O=C1C(Cl)=C(N2CCCCC2)C(=O)C(Cl)=C1c1cnc(N2CCCCC2)s1,i
COC(=O)c1ccc(NC(=O)CSc2n[nH]c(-c3ccncc3)n2)cc1,i
O=S(=O)(/N=C/c1c(O)ccc2ccccc12)c1ccccc1,i
CC(C)Nc1nnc(SCC(=O)Nc2ccc3c(c2)C(=O)c2ccccc2C3=O)s1,i
COc1ccc(-c2nc3c(C(=O)NCCN(C)C)cccc3c3ccccc23)cc1,i
Cc1cc(C)c(S(=O)(=O)Nc2cc(SCC(=O)O)c(O)c3ccccc23)cc1C,i
C=CC(=O)N1C/C(=C/c2ccc(F)cc2)C(=O)/C(=C\c2ccc(F)cc2)C1,i
O=C1NC(=S)S/C1=C\c1ccc(SCc2ccco2)o1,i
N#CC(C#N)=C1SC(=Nc2ccccc2)C(=Nc2ccccc2)N1c1ccccc1,-86
CCOc1ccc2nc3cc(NCc4ccc(OC)cc4)ccc3c(N)c2c1,i
Cc1cc(C2=NNC(=Nc3ccc(S(=O)(=O)N4CCOCC4)cc3)SC2)c(C)n1C,-73
Cc1cc(NC(=S)NC(=O)c2ccccc2)ccc1-c1cc2ccccc2oc1=O,-47
CCOC(=O)c1c(C)[nH]c(C2=NNC(=Nc3ccc(OCC)cc3)SC2)c1C,-137
Cc1cc(SCC(=O)N/N=C/c2ccc(O)c(O)c2O)c(C)cc1Br,i
COc1ccc(-c2cc(N)n(CCC#N)n2)c(OC)c1,i
Cc1ccc(N=c2ssnc2Cl)cc1,-51
N#C/C(=C(/O)CCl)c1nc2c(s1)CCc1ccccc1-2,i
O/C=c1\ccc2cccc3nc(C(F)(F)F)nc1c23,i
O=C(CSc1n[nH]c(-c2cccnc2)n1)Nc1ccc([N+](=O)[O-])cc1Br,i
O=C(O)[C@@H](c1ccccc1)N1Cc2ccccc2C1=O,i
Cc1ccc(C2=NNC(=Nc3ccc(F)cc3)SC2)cc1,-70
Cc1ccc(SC2=C(N(C)C)C(=O)c3ccccc3C2=O)cc1,i

# Assay outcomes: PubChem BioAssay, Sanford-Burnham Center for Chemical Genomics
